Laboratory results taken from ChEMBL document CHEMBL1131311, “Discovery of a novel, potent, and orally active nonpeptide antagonist of the human luteinizing hormone-releasing hormone (LHRH) receptor” (J Med Chem, 1998).

Target: T1, Gonadotropin-releasing hormone receptor (Homo sapiens, UniProt P30968)
T1 sequence (P30968 whole entry): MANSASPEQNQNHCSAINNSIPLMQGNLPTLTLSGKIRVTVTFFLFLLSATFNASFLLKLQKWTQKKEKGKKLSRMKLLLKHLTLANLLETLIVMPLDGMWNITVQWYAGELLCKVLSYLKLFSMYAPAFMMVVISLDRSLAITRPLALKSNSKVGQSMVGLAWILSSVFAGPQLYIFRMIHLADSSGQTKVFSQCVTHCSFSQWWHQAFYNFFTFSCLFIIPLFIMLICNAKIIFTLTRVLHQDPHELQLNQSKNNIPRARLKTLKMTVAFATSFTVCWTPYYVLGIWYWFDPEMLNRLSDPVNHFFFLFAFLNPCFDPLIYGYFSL
Test: The Compound was tested for the concentration to inhibit 50% of [125 I ]leuprorelin binding to the cloned human Leutinizing releasing hormone receptor (LHRH) receptor.
Summary of the method: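 Membranes from CHO cells stably expressing cloned human LHRH receptor (0.2 mg/mL) incubated with [125I]leuprorelin (0.15 nM) and graded compound in Tris/EDTA/BSA buffer with protease inhibitors, pH 7.5, 60 min at 25 °C. Filtration on PEI-coated glass fiber, gamma counting. Nonspecific binding with 1 µM unlabeled leuprorelin. IC50 from pseudo-Hill fit. Means of ≥3 determinations.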

## CCOC(=O)c1cn(Cc2c(F)cccc2F)c2sc(-c3ccc(N)cc3)c(CN(C)Cc3ccccc3)c2c1=O
  IC50: 4 nM
